We go through two compounds from ChEMBL document CHEMBL5705891, “Small-molecule kinase inhibitors provide insight into Mps1 cell cycle function” (Nat Chem Biol, 2010).

SMILES strings stand for the structures. Active and inactive are the calls of the source. The calls are words filed in the database; no cut-off is given here.

The subject of series [1] is U2OS. The experiment in a line: Induction of premature entry into anaphase in thymidine-treated human U2OS cells expressing H2B-GFP and Plk4 overexpression measured for 30 mins by time lapse imaging analysis relative to control. The settings on record: 0.5 h. Format: functional. Summed up: (§1)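 Doxycycline-inducible Plk4 U2OS cells expressing H2B-GFP were blocked with thymidine for 18 hrs and released into doxycycline (2 μg·ml⁻¹) for 10 hrs. A second 18-hr thymidine block followed, then release for 6 hrs before 5 μM inhibitor, with or without Plk4 induction. Cells were imaged by time-lapse at 37°C, 5% CO₂, timed from NEBD, and bipolar versus multipolar anaphases were scored. Values are mean ± SD of 3 independent experiments.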

The test system of series [2] is U2OS. The experiment in a line: Reversal of nocodazole-induced mitotic arrest in human U2OS cells assessed as decrease in cyclin B level at 0.3 to 10 uM incubated for 4 hrs by immunoblot analysis. The settings on record: dose 0.3-10 µM. Format: functional, cell-based.
Series [3] concerns U2OS. The series can be described thus: Induction of premature entry into anaphase in thymidine-treated human U2OS cells expressing H2B-GFP and Plk4 overexpression assessed as fragmentary divisions into multiple daughter cells measured for 30 mins by time lapse imaging analysis relative to control. Format: functional, cell-based. Summed up: as §1
The target in series [4] is ALK tyrosine kinase receptor (Homo sapiens, UniProt Q9UM73). The series can be described thus: Inhibition of ALK (unknown origin) assessed as residual enzyme activity at 10 uM by Ambit kinase binding assay relative to control.
Series [5] concerns Receptor-type tyrosine-protein kinase FLT3 (Homo sapiens), P36888 [D835Y]. The series can be described thus: Inhibition of FLT3 D835Y mutant (unknown origin) assessed as residual enzyme activity at 10 uM by Ambit kinase binding assay relative to control.
Series [6] concerns the target Dual specificity protein kinase CLK1 (Homo sapiens, UniProt P49759). The experiment in a line: Binding affinity to CLK1 (unknown origin) assessed as dissociation constant by Ambit kinase binding assay.
For series [7], the target named is Insulin-like growth factor 1 receptor (Homo sapiens, UniProt P08069). The experiment in a line: Inhibition of IGF1R (unknown origin) assessed as residual enzyme activity at 10 uM by Ambit kinase binding assay relative to control.
The test system of series [8] is HCT-116. The series can be described thus: Induction of apoptosis in human HCT-116 cells assessed as increase in cleaved PARP level at 5 to 10 uM measured after 48 hrs by immunoblot analysis. Format: functional, cell-based. To be noted: dose 5-10 µM.
Another series deals with HeLa S3. The experiment in a line: Reversal of nocodazole-induced mitotic arrest in human HeLa S3 cells expressing histone H2B-GFP assessed as DNA decondensation at 10 uM measured for 20 to 60 mins by immunofluorescence analysis. Format: functional, cell-based. To be noted: time 20-60 min. An outline of the steps: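 HeLa S3 H2B-GFP cells were held in nocodazole (200 ng·ml⁻¹) with or without inhibitor. Mitotic exit was scored as DNA decondensation and nuclear envelope reassembly, imaged every 5 min (60X objective); 150 cells counted per population.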

The subject of the next series is A549. The series can be described thus: Antiproliferative activity against human A549 cells assessed as loss of clonal survival upto 10 uM incubated for 10 days by crystal violet staining based assay. Format: functional, cell-based. The settings on record: time 10.0 day. Summed up: (§2)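 Colony outgrowth: cells plated at 200 cells per 60-mm dish, exposed to compound or DMSO vehicle and stained with crystal violet after 10 days. HCT116 grown in McCoy's 5A; A549 and HeLa in DMEM; hTERT-RPE1 in DMEM/F-12. All media had 10% FBS and penicillin/streptomycin, 37°C, 5% CO2. Quantified from 3 independent experiments, mean + SD, Student's t test.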

Series [9] has as its target Mitogen-activated protein kinase 1 (Homo sapiens, UniProt P28482). The experiment in a line: Binding affinity to ERK2 (unknown origin) assessed as dissociation constant by Ambit kinase binding assay.
The nature of series [10]: Inhibition of Mps1 in nocodazole-treated Potoroo PTK2 cells expressing EyFP-tagged human Mad2 assessed as decrease in Mad2 recruitment to kinetochore at 10 uM incubated for 1 hr by fluorescence based imaging analysis relative to nocodazole. Also on record: species or system Pt K2. The settings on record: Potorous tridactylus. Summed up:
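PtK2 (male Potorous tridactylus kidney) cells stably expressing human Mad2-EYFP, cultured in Advanced MEM with 2% FBS. Cells were pretreated 1 h with 10 μM inhibitor or DMSO, then given DMSO or nocodazole (200 ng·ml⁻¹). Time-lapse imaging ran at 37°C from NEBD. Kinetochore Mad2-EYFP density was background-corrected and normalized. N=20–29 cells; 95% CI; Student's t test.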

The test system of series [11] is HCT-116. The series can be described thus: Antiproliferative activity against human HCT-116 cells with p53-/- at 10 uM measured after 96 hrs in presence of Z-VAD-FMK by Syto60 staining based assay. Format: functional, cell-based.
The next series deals with UTRM10. The series can be described thus: Induction of aneuploidy in UTRM10 cells (unknown origin) expressing LAP-tagged Mps1 M602Q mutant co-transfected with H2B-EYFP at 10 uM by time-lapse microscopy. Format: functional, cell-based. An outline of the steps:
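UTRM10 LAP-Mps1 cells transfected with H2B-EYFP were treated and imaged by time-lapse in a heated chamber (37°C, 5% CO2).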

The test system of the next series is TERT-RPE1. The series can be described thus: Antiproliferative activity against hTERT-RPE1 cells assessed as loss of clonal survival upto 25 uM incubated for 10 days by crystal violet staining based assay. Format: toxicity, cell-based. The settings on record: human, tert-rpe1, 240 h, time 10 day. Summed up:
as §2

In the next series the test system is HeLa. The experiment in a line: Antiproliferative activity against human HeLa cells at 10 uM incubated for 4 days by Syto60 staining based assay. Format: functional, cell-based. The settings on record: time 4.0 day. An outline of the steps:
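Proliferation read by Syto60 nucleic acid stain fluorescence (excitation 635 nm, emission 695 nm) after treatment for up to 96 h. Each time point normalized to its DMSO control. Mean ± SD from 4 independent experiments. Cells kept at 37°C, 5% CO2 in 10% FBS-supplemented medium.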

The target in series [12] is Serine/threonine-protein kinase ULK3 (Homo sapiens) (UniProt Q6PHR2). The series can be described thus: Inhibition of ULK3 (unknown origin) assessed as residual enzyme activity at 10 uM by Ambit kinase binding assay relative to control.
Series [13] has as its target Serine/threonine-protein kinase TAO3 (Homo sapiens) (UniProt Q9H2K8). The series can be described thus: Inhibition of TAOK3 (unknown origin) assessed as residual enzyme activity at 10 uM by Ambit kinase binding assay relative to control.
For series [14], the target named is Death-associated protein kinase 1 (Homo sapiens) (UniProt P53355). The experiment in a line: Inhibition of DAPK1 (unknown origin) assessed as residual enzyme activity at 10 uM by Ambit kinase binding assay relative to control.
Series [15] has as its target Ribosomal protein S6 kinase alpha-5 (Homo sapiens) (UniProt O75582). The experiment in a line: Inhibition of RPS6KA5 kinase domain 2 (unknown origin) assessed as residual enzyme activity at 10 uM by Ambit kinase binding assay relative to control.
The target in series [16] is MAP kinase-interacting serine/threonine-protein kinase 2 (Homo sapiens) (UniProt Q9HBH9). The experiment in a line: Inhibition of MKNK2 (unknown origin) assessed as residual enzyme activity at 10 uM by Ambit kinase binding assay relative to control.
In series [17] the target is Calcium/calmodulin-dependent protein kinase kinase 1 (Homo sapiens) (UniProt Q8N5S9). The experiment in a line: Inhibition of CAMKK1 (unknown origin) assessed as residual enzyme activity at 10 uM by Ambit kinase binding assay relative to control.
Series [18] addresses Serine/threonine-protein kinase RIO1 (Homo sapiens) (UniProt Q9BRS2). The series can be described thus: Inhibition of RIOK1 (unknown origin) assessed as residual enzyme activity at 10 uM by Ambit kinase binding assay relative to control.
In series [19] the target is Bone morphogenetic protein receptor type-1B (Homo sapiens) (UniProt O00238). The experiment in a line: Inhibition of BMPR1B (unknown origin) assessed as residual enzyme activity at 10 uM by Ambit kinase binding assay relative to control.

Insulin-like growth factor 1 receptor, sequence (P08069 31-736 limits assumed): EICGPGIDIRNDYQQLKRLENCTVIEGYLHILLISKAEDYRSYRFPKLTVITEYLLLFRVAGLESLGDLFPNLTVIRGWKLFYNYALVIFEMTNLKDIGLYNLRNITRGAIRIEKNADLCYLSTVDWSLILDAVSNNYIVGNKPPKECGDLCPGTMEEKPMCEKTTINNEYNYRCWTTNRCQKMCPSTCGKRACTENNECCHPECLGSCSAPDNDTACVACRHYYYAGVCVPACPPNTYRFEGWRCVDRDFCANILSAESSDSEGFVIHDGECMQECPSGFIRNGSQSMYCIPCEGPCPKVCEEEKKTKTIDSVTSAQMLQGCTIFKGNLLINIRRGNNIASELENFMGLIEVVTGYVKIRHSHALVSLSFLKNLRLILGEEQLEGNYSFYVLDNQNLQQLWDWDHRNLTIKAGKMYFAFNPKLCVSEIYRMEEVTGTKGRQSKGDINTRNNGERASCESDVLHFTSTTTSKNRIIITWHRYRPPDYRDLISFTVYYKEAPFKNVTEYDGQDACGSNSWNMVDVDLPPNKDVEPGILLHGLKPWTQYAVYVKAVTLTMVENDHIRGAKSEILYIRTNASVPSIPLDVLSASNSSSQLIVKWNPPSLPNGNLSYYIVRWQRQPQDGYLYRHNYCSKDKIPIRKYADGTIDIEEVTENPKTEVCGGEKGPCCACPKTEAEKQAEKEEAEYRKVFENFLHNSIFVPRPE
Insulin-like growth factor 1 receptor, sequence (P08069 741-1367 limits assumed): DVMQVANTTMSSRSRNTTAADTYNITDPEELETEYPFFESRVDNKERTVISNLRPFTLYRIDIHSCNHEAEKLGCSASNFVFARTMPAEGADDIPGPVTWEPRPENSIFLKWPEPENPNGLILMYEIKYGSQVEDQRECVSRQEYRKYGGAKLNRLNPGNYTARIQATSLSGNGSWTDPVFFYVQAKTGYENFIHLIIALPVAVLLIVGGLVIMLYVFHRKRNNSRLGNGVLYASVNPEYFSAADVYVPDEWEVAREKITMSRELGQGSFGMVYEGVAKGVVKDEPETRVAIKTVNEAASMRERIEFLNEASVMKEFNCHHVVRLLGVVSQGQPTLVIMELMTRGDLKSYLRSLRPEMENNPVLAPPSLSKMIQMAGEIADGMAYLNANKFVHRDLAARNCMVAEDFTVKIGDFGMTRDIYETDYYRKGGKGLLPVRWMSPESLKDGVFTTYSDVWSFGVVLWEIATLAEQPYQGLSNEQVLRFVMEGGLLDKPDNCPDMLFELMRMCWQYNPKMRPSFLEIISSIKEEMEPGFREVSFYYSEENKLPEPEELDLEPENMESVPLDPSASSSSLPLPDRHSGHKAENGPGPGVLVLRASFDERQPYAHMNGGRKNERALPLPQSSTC
Mitogen-activated protein kinase 1, sequence (P28482 whole entry): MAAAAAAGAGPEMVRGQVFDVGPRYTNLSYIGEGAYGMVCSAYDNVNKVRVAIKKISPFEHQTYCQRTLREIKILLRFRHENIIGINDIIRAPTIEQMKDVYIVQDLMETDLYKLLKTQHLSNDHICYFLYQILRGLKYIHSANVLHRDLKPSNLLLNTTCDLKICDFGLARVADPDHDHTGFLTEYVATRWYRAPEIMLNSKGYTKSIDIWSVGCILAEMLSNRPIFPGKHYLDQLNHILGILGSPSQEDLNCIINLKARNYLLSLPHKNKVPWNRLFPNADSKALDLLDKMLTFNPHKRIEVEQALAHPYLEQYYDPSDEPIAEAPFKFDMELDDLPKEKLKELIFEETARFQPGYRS
Serine/threonine-protein kinase TAO3 (Homo sapiens), sequence (Q9H2K8 whole entry): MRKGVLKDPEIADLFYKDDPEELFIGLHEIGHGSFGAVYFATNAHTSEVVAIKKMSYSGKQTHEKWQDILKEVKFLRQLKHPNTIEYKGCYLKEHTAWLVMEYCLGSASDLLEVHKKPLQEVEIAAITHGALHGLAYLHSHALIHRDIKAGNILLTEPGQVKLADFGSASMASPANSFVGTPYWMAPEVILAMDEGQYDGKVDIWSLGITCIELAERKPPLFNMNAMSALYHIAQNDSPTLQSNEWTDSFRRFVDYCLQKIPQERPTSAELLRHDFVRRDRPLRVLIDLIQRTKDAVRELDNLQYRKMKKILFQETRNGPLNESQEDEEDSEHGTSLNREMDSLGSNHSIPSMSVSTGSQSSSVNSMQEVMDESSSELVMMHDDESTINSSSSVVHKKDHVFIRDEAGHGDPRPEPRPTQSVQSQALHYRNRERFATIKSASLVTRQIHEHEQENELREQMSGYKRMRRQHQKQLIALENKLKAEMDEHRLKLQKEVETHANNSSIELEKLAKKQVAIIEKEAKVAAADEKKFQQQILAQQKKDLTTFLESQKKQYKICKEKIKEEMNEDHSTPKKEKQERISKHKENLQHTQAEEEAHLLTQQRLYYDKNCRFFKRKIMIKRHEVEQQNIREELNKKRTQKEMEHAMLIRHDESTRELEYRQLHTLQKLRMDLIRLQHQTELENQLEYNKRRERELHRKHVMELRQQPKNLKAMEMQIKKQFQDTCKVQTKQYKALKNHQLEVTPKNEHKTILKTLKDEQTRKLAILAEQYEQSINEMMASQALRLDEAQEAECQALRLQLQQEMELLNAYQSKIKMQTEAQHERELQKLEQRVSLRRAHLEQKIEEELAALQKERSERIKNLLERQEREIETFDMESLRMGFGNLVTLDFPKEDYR
Serine/threonine-protein kinase RIO1 (Homo sapiens), sequence (Q9BRS2 whole entry): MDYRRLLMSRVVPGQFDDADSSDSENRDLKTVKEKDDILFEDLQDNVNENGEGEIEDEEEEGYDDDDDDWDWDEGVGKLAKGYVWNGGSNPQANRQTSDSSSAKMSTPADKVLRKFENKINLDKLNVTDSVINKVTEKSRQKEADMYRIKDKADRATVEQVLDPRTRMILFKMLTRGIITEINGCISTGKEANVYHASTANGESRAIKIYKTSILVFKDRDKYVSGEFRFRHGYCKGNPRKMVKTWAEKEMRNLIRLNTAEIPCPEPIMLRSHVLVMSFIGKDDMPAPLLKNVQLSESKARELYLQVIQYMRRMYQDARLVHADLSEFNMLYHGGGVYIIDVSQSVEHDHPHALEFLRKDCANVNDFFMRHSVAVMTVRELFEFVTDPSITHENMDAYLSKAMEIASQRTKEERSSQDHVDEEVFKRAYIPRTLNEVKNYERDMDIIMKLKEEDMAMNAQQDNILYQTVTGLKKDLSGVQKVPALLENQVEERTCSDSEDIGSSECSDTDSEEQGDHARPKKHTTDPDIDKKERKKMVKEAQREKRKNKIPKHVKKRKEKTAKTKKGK
ALK tyrosine kinase receptor, sequence (Q9UM73 19-1620 limits assumed): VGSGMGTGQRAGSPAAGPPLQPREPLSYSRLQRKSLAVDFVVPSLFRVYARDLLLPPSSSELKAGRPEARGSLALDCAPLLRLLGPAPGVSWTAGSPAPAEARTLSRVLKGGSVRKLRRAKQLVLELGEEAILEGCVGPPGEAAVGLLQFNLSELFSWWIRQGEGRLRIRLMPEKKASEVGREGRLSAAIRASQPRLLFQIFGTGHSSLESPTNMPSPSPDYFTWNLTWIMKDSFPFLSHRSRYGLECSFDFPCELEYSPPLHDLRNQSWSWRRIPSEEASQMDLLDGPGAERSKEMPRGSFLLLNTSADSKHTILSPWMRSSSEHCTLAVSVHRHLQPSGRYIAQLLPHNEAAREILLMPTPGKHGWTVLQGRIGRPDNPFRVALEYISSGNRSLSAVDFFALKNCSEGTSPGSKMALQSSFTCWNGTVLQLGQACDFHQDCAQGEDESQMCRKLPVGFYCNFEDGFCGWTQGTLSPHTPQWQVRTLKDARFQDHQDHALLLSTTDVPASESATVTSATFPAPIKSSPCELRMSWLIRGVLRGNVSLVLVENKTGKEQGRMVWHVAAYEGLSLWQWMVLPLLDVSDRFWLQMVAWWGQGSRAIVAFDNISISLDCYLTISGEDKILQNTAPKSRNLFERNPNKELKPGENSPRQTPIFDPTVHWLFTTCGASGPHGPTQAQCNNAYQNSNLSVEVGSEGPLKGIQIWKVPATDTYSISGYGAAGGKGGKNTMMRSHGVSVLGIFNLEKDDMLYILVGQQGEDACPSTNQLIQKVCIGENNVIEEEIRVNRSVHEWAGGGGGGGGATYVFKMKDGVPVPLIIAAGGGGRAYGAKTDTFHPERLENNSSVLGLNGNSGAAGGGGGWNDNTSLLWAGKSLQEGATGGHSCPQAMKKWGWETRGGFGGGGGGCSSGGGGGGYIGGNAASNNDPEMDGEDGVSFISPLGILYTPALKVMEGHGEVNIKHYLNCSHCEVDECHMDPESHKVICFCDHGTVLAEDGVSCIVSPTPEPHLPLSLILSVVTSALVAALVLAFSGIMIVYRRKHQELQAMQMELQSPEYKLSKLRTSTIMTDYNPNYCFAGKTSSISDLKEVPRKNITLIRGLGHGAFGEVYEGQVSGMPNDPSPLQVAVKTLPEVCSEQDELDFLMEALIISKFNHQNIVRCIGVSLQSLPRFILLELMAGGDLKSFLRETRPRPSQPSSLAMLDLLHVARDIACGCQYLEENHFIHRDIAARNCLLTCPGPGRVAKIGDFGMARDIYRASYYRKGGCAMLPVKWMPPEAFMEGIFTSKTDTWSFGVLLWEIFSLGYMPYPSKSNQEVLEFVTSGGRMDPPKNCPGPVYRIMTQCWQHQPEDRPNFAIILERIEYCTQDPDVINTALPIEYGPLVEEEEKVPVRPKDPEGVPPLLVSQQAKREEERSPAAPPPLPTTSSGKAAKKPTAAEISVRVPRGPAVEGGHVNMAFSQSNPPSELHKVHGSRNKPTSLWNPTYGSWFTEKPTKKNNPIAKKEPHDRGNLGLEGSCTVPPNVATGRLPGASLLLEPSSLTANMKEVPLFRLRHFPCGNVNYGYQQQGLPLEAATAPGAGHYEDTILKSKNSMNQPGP

Turning to `COc1cc(N2CCC(O)CC2)ccc1Nc1cc(Nc2ccccc2S(=O)(=O)C(C)C)c2cc[nH]c2n1`, the Activity is approximately 60% in the series on U2OS [1]; 8.9% in [4]; 24% in series [5]; 0.9% in [7]; “Toxic” in the series with TERT-RPE1. Further, the outcome with U2OS [2], in the series on U2OS [3], in the series with HCT-116 [8], in the series on HeLa S3, in the series with A549 and in the series with HCT-116 [11] was Active. The outcome in the series on HeLa was Active. Moreover, the Kd was 1900 nM in series [6] and 2900 nM in series [9]. The inhibition at 10 µM in [10] is 70%. The result in the series on UTRM10 was inactive.

`O=C1c2ccccc2-c2n[nH]c3cccc1c23`: the Activity in series [12] worked out at 11%; in [13], 22%; in series [14] it was 1.4%; in series [15], 12%; in [16], 1.9%; in [17], 10%. Besides, the Activity in series [18] is 10%; in series [19] it was 5%.
